Measured values published in ChEMBL document CHEMBL1799953, “Backbone cyclic peptide inhibitors of protein kinase B (PKB/Akt)” (J Med Chem, 2011).
*1 amine or outer side, *2 acyl side, *3 side chain or, on linkers, in order; H or OH if unused. Where a SMILES comes first, the peptide text is derived from it. Bridges are numbered along the chain shown (N, C = ends). [ ]: non-standard residue; d: D form. N(6-aminohexyl)Gly = O=C(CN(CCCCCCN[*:3])[*:1])[*:2]; NGly(3-aminopropyl) = O=C(CN(CCCN[*:3])[*:1])[*:2]; N(2-Aminoethyl)Gly = O=C(CN(CCN[*:3])[*:1])[*:2]; Adipoyl = O=C(CCCCC(=O)[*:2])[*:1]; Glutaryl = O=C(CCCC(=O)[*:2])[*:1]; Gly(N-2-aminoethyl) = NCCNCC(=O)O; Suc = O=C(CCC(=O)[*:2])[*:1]; hLeu = CC(C)CC[C@H](N)C(=O)O; Nva = CCC[C@H](N)C(=O)O; Dap = NC[C@H](N)C(=O)O; CO = O=C([*:1])[*:2]; Nlys = NCCCCNCC(=O)O

These compounds were tested against T1, RAC-alpha serine/threonine-protein kinase (Homo sapiens, UniProt P31749) (assay: Inhibition of Akt using RPRTSSF peptide and [gamma32]ATP at 5 uM by cell-free radioactive assay relative to control).
T1 sequence (P31749 whole entry): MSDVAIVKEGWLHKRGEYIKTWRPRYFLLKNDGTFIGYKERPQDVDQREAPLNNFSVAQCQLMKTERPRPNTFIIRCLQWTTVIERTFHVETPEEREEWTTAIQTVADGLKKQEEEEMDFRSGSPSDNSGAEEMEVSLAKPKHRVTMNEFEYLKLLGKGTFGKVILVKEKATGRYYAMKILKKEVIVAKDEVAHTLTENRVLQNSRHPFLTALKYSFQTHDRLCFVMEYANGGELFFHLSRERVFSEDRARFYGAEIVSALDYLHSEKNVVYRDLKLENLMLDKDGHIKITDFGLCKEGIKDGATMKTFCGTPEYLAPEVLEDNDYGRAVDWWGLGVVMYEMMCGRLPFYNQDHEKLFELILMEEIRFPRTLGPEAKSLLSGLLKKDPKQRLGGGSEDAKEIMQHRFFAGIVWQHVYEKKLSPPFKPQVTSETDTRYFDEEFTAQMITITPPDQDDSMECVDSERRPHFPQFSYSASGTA
Summary of the method: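 Cell-free 32P kinase assay: HisΔPHPKBEEEFlag (0.005 units, one-step Ni-NTA partial purification), 50 mM Hepes pH 7.4, 0.1 mM EGTA, 0.1% 2-mercaptoethanol, 10 mM magnesium acetate, 3 μM RPRTSSF substrate, 10 μM [γ32P]ATP (1 μCi/well). Inhibitor at 5 μM. Activity loss expressed as percent of uninhibited reaction.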

Row | inhibition | Structure (SMILES)
1 | 100% | CCC[C@@H]1NC(=O)[C@H](CCCNC(=N)N)NC(=O)CN(C(=O)[C@@H](N)CCCNC(=N)N)CCCCNC(=O)NCCCCN(CC(N)=O)C(=O)[C@H](CCC(C)C)NC(=O)[C@H](CN)NC(=O)[C@H](Cc2ccc(O)cc2)NC1=O (H-R[Nlys]R[Nva]Y[Dap][hLeu][Nlys]-NH2; linker 2-8 via CO)
2 | 100% | CCC[C@@H]1NC(=O)[C@H](CCCNC(=N)N)NC(=O)CN(C(=O)[C@@H](N)CCCNC(=N)N)CCCCCCNC(=O)NCCCN(CC(N)=O)C(=O)[C@H](CCC(C)C)NC(=O)[C@H](CN)NC(=O)[C@H](Cc2ccc(O)cc2)NC1=O (H-R[N(6-aminohexyl)Gly]R[Nva]Y[Dap][hLeu][NGly(3-aminopropyl)]-NH2; linker 2-8 via CO)
3 | 100% | CCC[C@@H]1NC(=O)[C@H](CCCNC(=N)N)NC(=O)CN(C(=O)[C@@H](N)CCCNC(=N)N)CCCNC(=O)NCCCCCCN(CC(N)=O)C(=O)[C@H](CCC(C)C)NC(=O)[C@H](CN)NC(=O)[C@H](Cc2ccc(O)cc2)NC1=O (H-R[NGly(3-aminopropyl)]R[Nva]Y[Dap][hLeu][N(6-aminohexyl)Gly]-NH2; linker 2-8 via CO)
4 | 98% | CCC[C@@H]1NC(=O)[C@H](CCCNC(=N)N)NC(=O)CN(C(=O)[C@@H](N)CCCNC(=N)N)CCNC(=O)NCCCN(CC(N)=O)C(=O)[C@H](CCC(C)C)NC(=O)[C@H](CN)NC(=O)[C@H](Cc2ccc(O)cc2)NC1=O (H-R[N(2-Aminoethyl)Gly]R[Nva]Y[Dap][hLeu][NGly(3-aminopropyl)]-NH2; linker 2-8 via CO)
5 | 100% | CCC[C@@H]1NC(=O)[C@H](CCCNC(=N)N)NC(=O)CN(C(=O)[C@@H](N)CCCNC(=N)N)CCNC(=O)NCCCCCCN(CC(N)=O)C(=O)[C@H](CCC(C)C)NC(=O)[C@H](CN)NC(=O)[C@H](Cc2ccc(O)cc2)NC1=O (H-R[N(2-Aminoethyl)Gly]R[Nva]Y[Dap][hLeu][N(6-aminohexyl)Gly]-NH2; linker 2-8 via CO)
6 | 60% | CCC[C@H](NC(=O)[C@H](CCCNC(=N)N)NC(=O)[C@H](Cc1ccccc1)NC(=O)[C@@H](N)CCCNC(=N)N)C(=O)N[C@@H](Cc1ccc(O)cc1)C(=O)N[C@@H](CN)C(=O)N[C@@H](CCC(C)C)C(N)=O
7 | 30% | CCC[C@@H]1NC(=O)[C@H](CCCNC(=N)N)NC(=O)[C@@H]2CCCN2C(=O)[C@H](CCCNC(=N)N)NC(=O)CCCCC(=O)NCCCCCCN(CC(N)=O)C(=O)[C@H](CCC(C)C)NC(=O)[C@H](CN)NC(=O)[C@H](Cc2ccc(O)cc2)NC1=O (RPR[Nva]Y[Dap][hLeu][N(6-aminohexyl)Gly]-NH2; linker N-8 via Adipoyl)
8 | 13% | CCC[C@@H]1NC(=O)[C@H](CCCNC(=N)N)NC(=O)[C@@H]2CCCN2C(=O)[C@H](CCCNC(=N)N)NC(=O)CCC(=O)NCCCCN(CC(N)=O)C(=O)[C@H](CCC(C)C)NC(=O)[C@H](CN)NC(=O)[C@H](Cc2ccc(O)cc2)NC1=O (RPR[Nva]Y[Dap][hLeu][Nlys]-NH2; linker N-8 via Suc)
9 | 66% | CCC[C@H](NC(=O)[C@H](CCCNC(=N)N)NC(=O)CNCCCCN)C(=O)N[C@@H](Cc1ccc(O)cc1)C(=O)N[C@@H](CN)C(=O)N[C@@H](CCC(C)C)C(=O)N(CCN)CC(N)=O (H-[Nlys]R[Nva]Y[Dap][hLeu][Gly(N-2-aminoethyl)]-NH2)
10 | 18% | CCC[C@@H]1NC(=O)[C@H](CCCNC(=N)N)NC(=O)[C@@H]2CCCN2C(=O)[C@H](CCCNC(=N)N)NC(=O)CCCCC(=O)NCCCCN(CC(N)=O)C(=O)[C@H](CCC(C)C)NC(=O)[C@H](CN)NC(=O)[C@H](Cc2ccc(O)cc2)NC1=O (RPR[Nva]Y[Dap][hLeu][Nlys]-NH2; linker N-8 via Adipoyl)
11 | 32% | CCC[C@@H]1NC(=O)[C@H](CCCNC(=N)N)NC(=O)[C@@H]2CCCN2C(=O)[C@H](CCCNC(=N)N)NC(=O)CCCC(=O)NCCCCCCN(CC(N)=O)C(=O)[C@H](CCC(C)C)NC(=O)[C@H](CN)NC(=O)[C@H](Cc2ccc(O)cc2)NC1=O (RPR[Nva]Y[Dap][hLeu][N(6-aminohexyl)Gly]-NH2; linker N-8 via Glutaryl)
12 | 32% | CCC[C@H](NC(=O)[C@H](CCCNC(=N)N)NC(=O)[C@@H](CN)NC(=O)[C@@H](N)CCCNC(=N)N)C(=O)N[C@@H](Cc1ccc(O)cc1)C(=O)N[C@@H](CN)C(=O)N[C@@H](CCC(C)C)C(N)=O
13 | 67% | CCC[C@H](NC(=O)[C@H](CCCNC(=N)N)NC(=O)CNCCN)C(=O)N[C@@H](Cc1ccc(O)cc1)C(=O)N[C@@H](CN)C(=O)N[C@@H](CCC(C)C)C(=O)N(CCN)CC(N)=O (H-[Gly(N-2-aminoethyl)]R[Nva]Y[Dap][hLeu][Gly(N-2-aminoethyl)]-NH2)

The compounds below were run against T1, RAC-alpha serine/threonine-protein kinase (assay: Inhibition of Akt using RPRTSSF peptide and [gamma32]ATP by cell-free radioactive assay).
Summary of the method: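 Same reaction: HisΔPHPKBEEEFlag (0.005 units), 50 mM Hepes pH 7.4, 0.1 mM EGTA, 0.1% 2-mercaptoethanol, 10 mM magnesium acetate, 3 μM RPRTSSF, 10 μM [γ32P]ATP. Peptide stock concentration determined by UV spectrophotometry; reference peptide run in every assay.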

Row | IC50 | Structure (SMILES)
14 | 170 nM | CCC[C@@H]1NC(=O)[C@H](CCCNC(=N)N)NC(=O)CN(C(=O)[C@@H](N)CCCNC(=N)N)CCCCNC(=O)NCCCCN(CC(N)=O)C(=O)[C@H](CCC(C)C)NC(=O)[C@H](CN)NC(=O)[C@H](Cc2ccc(O)cc2)NC1=O (H-R[Nlys]R[Nva]Y[Dap][hLeu][Nlys]-NH2; linker 2-8 via CO)
15 | 160 nM | CCC[C@@H]1NC(=O)[C@H](CCCNC(=N)N)NC(=O)CN(C(=O)[C@@H](N)CCCNC(=N)N)CCCCCCNC(=O)NCCCN(CC(N)=O)C(=O)[C@H](CCC(C)C)NC(=O)[C@H](CN)NC(=O)[C@H](Cc2ccc(O)cc2)NC1=O (H-R[N(6-aminohexyl)Gly]R[Nva]Y[Dap][hLeu][NGly(3-aminopropyl)]-NH2; linker 2-8 via CO)
16 | 320 nM | CCC[C@@H]1NC(=O)[C@H](CCCNC(=N)N)NC(=O)CN(C(=O)[C@@H](N)CCCNC(=N)N)CCCNC(=O)NCCCCCCN(CC(N)=O)C(=O)[C@H](CCC(C)C)NC(=O)[C@H](CN)NC(=O)[C@H](Cc2ccc(O)cc2)NC1=O (H-R[NGly(3-aminopropyl)]R[Nva]Y[Dap][hLeu][N(6-aminohexyl)Gly]-NH2; linker 2-8 via CO)
17 | 920 nM | CCC[C@@H]1NC(=O)[C@H](CCCNC(=N)N)NC(=O)CN(C(=O)[C@@H](N)CCCNC(=N)N)CCNC(=O)NCCCN(CC(N)=O)C(=O)[C@H](CCC(C)C)NC(=O)[C@H](CN)NC(=O)[C@H](Cc2ccc(O)cc2)NC1=O (H-R[N(2-Aminoethyl)Gly]R[Nva]Y[Dap][hLeu][NGly(3-aminopropyl)]-NH2; linker 2-8 via CO)
18 | 290 nM | CCC[C@@H]1NC(=O)[C@H](CCCNC(=N)N)NC(=O)CN(C(=O)[C@@H](N)CCCNC(=N)N)CCNC(=O)NCCCCCCN(CC(N)=O)C(=O)[C@H](CCC(C)C)NC(=O)[C@H](CN)NC(=O)[C@H](Cc2ccc(O)cc2)NC1=O (H-R[N(2-Aminoethyl)Gly]R[Nva]Y[Dap][hLeu][N(6-aminohexyl)Gly]-NH2; linker 2-8 via CO)
